Screening data as filed in PubChem.
In the library only some 2.3% were active in any assay of this set; here they are far more common.
TRPC4 inh: blocks the mouse TRPC4 cation channel; 300,000 compounds, 0.39% hits; B-score at 10 µM; Q9QUQ5; HEK293 TRPC4beta/mu-opioid, DAMGO-evoked Fluo4 calcium flux; hits give low values; AID 2247;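 active means B-score over 3 SD under the library average, no early fluorescence shift, positive overall ratio signal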
Target sequence (Q9QUQ5 whole entry, looked up): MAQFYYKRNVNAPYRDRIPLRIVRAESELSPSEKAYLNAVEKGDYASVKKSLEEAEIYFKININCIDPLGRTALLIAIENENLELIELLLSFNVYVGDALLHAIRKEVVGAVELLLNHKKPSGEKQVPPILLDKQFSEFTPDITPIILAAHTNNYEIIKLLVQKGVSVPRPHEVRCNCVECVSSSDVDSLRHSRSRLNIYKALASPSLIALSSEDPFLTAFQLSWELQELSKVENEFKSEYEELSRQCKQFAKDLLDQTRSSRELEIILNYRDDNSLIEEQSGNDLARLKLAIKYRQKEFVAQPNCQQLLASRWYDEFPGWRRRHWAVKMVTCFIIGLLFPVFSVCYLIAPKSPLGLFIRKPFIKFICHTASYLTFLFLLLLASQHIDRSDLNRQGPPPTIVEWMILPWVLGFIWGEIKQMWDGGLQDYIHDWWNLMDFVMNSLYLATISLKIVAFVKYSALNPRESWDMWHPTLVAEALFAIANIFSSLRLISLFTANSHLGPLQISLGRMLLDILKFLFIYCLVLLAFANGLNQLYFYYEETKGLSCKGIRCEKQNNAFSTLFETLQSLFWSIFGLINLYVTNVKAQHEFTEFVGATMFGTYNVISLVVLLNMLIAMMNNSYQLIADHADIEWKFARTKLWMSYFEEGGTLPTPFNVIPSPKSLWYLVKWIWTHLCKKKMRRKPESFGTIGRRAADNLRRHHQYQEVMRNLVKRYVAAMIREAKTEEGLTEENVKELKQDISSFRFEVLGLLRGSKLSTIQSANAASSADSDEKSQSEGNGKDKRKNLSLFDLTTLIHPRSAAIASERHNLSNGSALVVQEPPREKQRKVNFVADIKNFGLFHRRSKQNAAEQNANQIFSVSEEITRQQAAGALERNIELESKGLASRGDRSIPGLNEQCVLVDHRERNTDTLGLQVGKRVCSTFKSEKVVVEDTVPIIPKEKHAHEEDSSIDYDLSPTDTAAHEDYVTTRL
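test system = HEK293 cells with stable TRPC4beta plus mu-opioid receptor expression | detection = Fluo4 Ca2+ flux fluorescence | read-out = integrated fluorescence ratio relative to baseline, converted to per-well B score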
TRPC4 potent: allosterically enhances the mouse TRPC4 cation channel | AID 2227 | HEK293 TRPC4beta/mu-opioid, DAMGO EC20, Fluo-4 Ca2+ flux; hits give high values | 310,000 compounds, 0.42% hits | B-score at 10 µM | Q9QUQ5;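 active means B-score of calcium response area above 5 SD of library B-scores, with initial fluorescence ratio within 5 SD of library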;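 further: B-score of integrated fluorescence ratio over time as area under calcium response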
TRPC4 act: TRPC4 (mouse) channel activation | Q9QUQ5 | HEK293 TRPC4beta/mu-opioid, Fluo4 calcium fluorescence; hits give high values | B-score at 10 µM | 310,000 compounds, 0.49% hits | AID 2237;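 active means B-score above 5 SD of library B-scores, and initial fluorescence ratio not above library mean plus 5 SD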;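 further: positive B-score marks a calcium rise read as TRPC4 activation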
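Assay system: HEK293 stable line with TRPC4beta plus mu-opioid receptor. Times: dye 45 min RT, read 110 s. Measured by: kinetic Fluo4 calcium fluorescence. Measure: B score of integrated ratio. Controls: assay buffer as low control, maximal DAMGO as high control.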
TRPC6 inhibitor: mouse TRPC6 channel inhibition. 310,000 compounds, 1.1% hits. Q61143. B-score at 10 µM. AID 2553. HEK293-TRPC6, membrane potential dye, ACh-evoked depolarization; hits give low values;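 active means B-score under library mean minus 3 SD, initial fluorescence not abnormally high, positive integrated signal ratio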;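 further: B-score derived from integrated fluorescence ratio over the kinetic read; more negative B-score means stronger inhibition of depolarization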
TRPC6 act: mouse TRPC6 channel activation. HEK293-TRPC6 membrane potential dye fluorescence; hits give high values. B-score at 10 µM. 310,000 compounds, 0.13% hits. AID 2550;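 active means B-score of the integrated fluorescence ratio above library mean plus 3 SD, and starting fluorescence ratio within library mean plus 5 SD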;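 further: higher score means more depolarization so channel activation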
TRPC4 sel inh 2: second selectivity test of TRPC6 inhibitors: effect on mouse TRPC4; shares compounds with TRPC6 inhibitor; HEK293 TRPC4/MOR, membrane potential dye fluorescence; channel activated by saturating DAMGO dose; inhibition, % at 10 µM; 920 compounds, 42% hits; AID 2776;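 active means compounds whose fluorescence signal differed from control wells by over 3 SD, either direction, in both duplicate plates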
TRPC4 spec: mouse TRPC4 off-target activity of TRPC6 inhibitors; shares compounds with TRPC6 inhibitor; 920 compounds, 61% hits; HEK293 TRPC4/mu-opioid, membrane potential fluorescence; activity change, negative = inhibition, % at 10 µM;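 active means rise or fall in signal beyond 3 SD of buffer-only wells in both replicate plates, either sign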;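 further: integrated kinetic ratio of fluorescence range over baseline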
HEK293 MPD ctr 2-1: second counter-screen for TRPC6 inhibitors: parental HEK293 cells; signal change vs control, % at 10 µM; parental HEK293 membrane potential dye fluorescence; maximal acetylcholine challenge after compound addition; 920 compounds, 31% hits; shares compounds with TRPC6 inhibitor;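 active means membrane potential signal moving either way by over 3 SD of the maximum-effect control, in both duplicate plates, meaning non-specific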
HEK293 MPD ctr-1: parental HEK293 nonspecific activity of TRPC6 inhibitors; shares compounds with TRPC6 inhibitor; AID 2780; membrane potential signal change, % at 10 µM; 920 compounds, 60% hits; parental HEK293 membrane potential dye fluorescence;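 active means membrane potential signal shifting up or down by more than 3 SD of buffer-only wells, on both duplicate plates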
HEK293 MPD ctr-2: counter-screen for TRPC6 modulators: effect in parental HEK293 cells; shares compounds with TRPC6 inhibitor; membrane potential signal change, % at 10 µM; 2,400 compounds, 51% hits; membrane potential dye fluorescence;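 active means membrane potential signal moves up or down beyond 5 SD from buffer-only wells, on both duplicate plates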
HEK293 MPD ctr 2-2: second check of TRPC6 modulator effects in parental HEK293 cells; AID 488926; inhibition, % at 10 µM; 2,400 compounds, 14% hits; membrane potential dye fluorescence; after compound, maximal acetylcholine stimulation; shares compounds with TRPC6 inhibitor;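 active means membrane potential signal drops by more than 5 SD from the mean control signal, in both duplicate plates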;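 further: plate controls were acetylcholine ECmax control wells for no effect and buffer only wells for full effect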
TRPC4 ctr mod: mouse TRPC4 off-target activity of TRPC6 modulators; shares compounds with TRPC6 inhibitor; HEK293 TRPC4/mu-opioid, membrane potential fluorescence; percent change from control (negative = decrease, positive = increase), % at 10 µM; 2,400 compounds, 69% hits;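 active means membrane potential signal moved up or down beyond 5 SD of buffer control wells, in both duplicate plates, actives on both sides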;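 further: plate controls were assay buffer wells for no effect and DAMGO maximal-effect wells for full effect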
TRPC4/MOR inh 2: second check of whether TRPC6 modulators also affect mouse TRPC4; shares compounds with TRPC6 inhibitor; HEK293 TRPC4/mu-opioid, membrane potential dye fluorescence; stimulated with maximal-effect DAMGO; inhibition, % at 10 µM; 2,400 compounds, 55% hits;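 active means drop in membrane potential signal beyond 5 SD of the control wells in both duplicate plates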;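 further: TRPC4 counter screen for TRPC6 hits run under conditions tuned for TRPC6 not TRPC4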
TRPC6 inh conf: confirmation of mouse TRPC6 inhibitors. AID 488960. inhibition, % at 10 µM. 3,300 compounds, 43% hits. HEK293-TRPC6, membrane potential dye, ACh-evoked depolarization. shares compounds with TRPC6 inhibitor;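 active means fluorescence ratio falls more than 5 SD below the full-stimulation control mean, in both duplicate runs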;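 further: integrated fluorescence ratio of peak minus minimum over baseline after agonist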
TRPC6 act conf: confirmation of mouse TRPC6 activators | HEK293-TRPC6 membrane potential dye fluorescence, FDSS | 2,800 compounds, 11% hits | activation, % at 10 µM | shares compounds with TRPC6 inhibitor | AID 488961;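 active means ratio signal rise beyond 5 SD above unstimulated control wells' mean, seen in both duplicate runs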;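 further: plate controls were buffer EC0 wells for no effect and acetylcholine ECmax response for full effect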
Numbers without * were called inactive; i = inactive; nt = not tested or not shown; + = active, no number.

SMILES | TRPC4 inh | TRPC4 potent | TRPC4 act | TRPC6 inhibitor | TRPC6 act | HEK293 MPD ctr-2 | HEK293 MPD ctr 2-2 | TRPC4 ctr mod | TRPC4/MOR inh 2 | TRPC6 inh conf | TRPC6 act conf | others
Cc1ccc2sc(N(CCCN(C)C)C(=O)c3ccc(Br)s3)nc2c1C | i | i | i | -6.53* | i | i | i | -20.0%* | 80.5%* | i | i
COc1ccccc1OCc1ccc(C(=O)N2CCCCC2)o1 | i | i | i | -5.17* | i | i | i | i | i | i | i
Cc1nc(N2CCN(C)CC2)c2sc(=S)n(C)c2n1 | i | i | i | -5.16* | i | -157.5%* | i | -25.0%* | i | i | i
COc1ccc(OC)c(Nc2cc(C)nc3ccc(C)cc23)c1 | -6* | i | i | -7.48* | i | nt | nt | nt | nt | 66.9%* | i | TRPC4 sel inh 2=52.5%*;TRPC4 spec=-14.5%*;HEK293 MPD ctr 2-1=i;HEK293 MPD ctr-1=-239.0%*
O=C(NNS(=O)(=O)c1ccc(F)cc1)C1CCN(Cc2cccc(F)c2)CC1 | i | i | i | -5.02* | i | i | i | i | i | i | i
CC(C)(C)n1nnnc1C(c1ccc2ncccc2c1)N1CCC(O)CC1 (stereo not given) | i | i | i | i | i | nt | nt | nt | nt | nt | nt
CCN(CC)CCC/C(=N\O)C(O)(c1ccccc1)c1ccccc1 | i | i | i | -9.44* | i | nt | nt | nt | nt | 88.1%* | i | TRPC4 sel inh 2=i;TRPC4 spec=0.0%*;HEK293 MPD ctr 2-1=-37.0%*;HEK293 MPD ctr-1=i
CCOc1cc(-c2nc(C)c(C(C)=O)n2O)ccc1OCC(=O)Nc1cccc(C)c1 | i | i | i | i | i | nt | nt | nt | nt | nt | nt
CC(=O)c1ccc(OCCCC(=O)N2CCN(S(=O)(=O)c3cc(C)ccc3C)CC2)cc1 | i | i | i | i | i | nt | nt | nt | nt | nt | nt
CCN(CC)S(=O)(=O)c1cccc(NC(=O)CCSc2ccc(Cl)cc2)c1 | i | i | i | i | i | nt | nt | nt | nt | nt | nt
CCCn1c2ccccc2c2cnn(CC(=O)NCCCN3CCCC(C)C3)c(=O)c21 (stereo not given) | i | i | i | i | i | nt | nt | nt | nt | nt | nt
Cc1cc(Oc2ccc(C#N)cc2)nc(NCc2ccccc2)n1 | i | i | i | i | i | nt | nt | nt | nt | nt | nt
COC(=O)c1ccccc1NC(=O)c1cc[n+](C)cc1 | i | i | i | -5.8* | i | -200.5%* | i | -33.0%* | i | i | i
CCOc1cc(/C=C2\N=C(SCC)SC2=O)cc([N+](=O)[O-])c1OC(C)=O | i | i | i | i | i | nt | nt | nt | nt | nt | nt
O=C(CCS(=O)(=O)c1ccccc1)NC1CCCCC1 | i | i | i | i | i | nt | nt | nt | nt | nt | nt
Cc1ccc(N(CC(=O)NCc2ccccc2)C(=O)c2csnn2)c(C)c1 | i | i | i | i | i | nt | nt | nt | nt | nt | nt
CCOC(=O)c1c(NC(=O)c2cccc([N+](=O)[O-])c2C(=O)O)sc2c1CCCC2 | i | i | i | i | 36.8* | 209.5%* | i | 37.0%* | i | i | 101.5%*
COc1ccc2nc(C)cc(N3CCN(c4ccccc4)CC3)c2c1 | i | i | i | -5.11* | i | -174.5%* | i | -41.0%* | 68.5%* | i | i
Cc1ccc2nc3c(cc(C(=O)NCCN4CCOCC4)c(=N)n3CCCN3CCOCC3)c(=O)n2c1 | i | i | i | -7.48* | i | nt | nt | nt | nt | 82.6%* | nt | TRPC4 sel inh 2=72.0%*;TRPC4 spec=i;HEK293 MPD ctr 2-1=-173.5%*;HEK293 MPD ctr-1=i
Cc1ccc2c(c1)c1c3n2CCN=C3CCC1 | i | i | i | -5.01* | i | -171.0%* | i | -27.5%* | 49.0%* | i | i
CCOC(=O)c1cc2[nH]c3ccccc3c2[n+](-c2ccc([N+](=O)[O-])cc2)c1C | i | i | i | -7.6* | i | -275.0%* | i | -49.5%* | 56.0%* | 60.0%* | i
C[N+]1(C)CCCC(OC(=O)C(O)(c2ccccc2)c2ccccc2)C1 (stereo not given) | i | i | i | -12.9* | i | nt | nt | nt | nt | 94.5%* | i | TRPC4 sel inh 2=i;TRPC4 spec=i;HEK293 MPD ctr 2-1=-23.0%*;HEK293 MPD ctr-1=i
Cc1ccccc1C(OCCN(C(C)C)C(C)C)c1ccccc1 (stereo not given) | i | i | i | -5.02* | i | 209.0%* | 87.5%* | 43.5%* | 44.0%* | 80.5%* | nt
Cc1ccc(NC2CCCN(C(=O)CCC3=NNC(=O)CC3)C2)cc1C (stereo not given) | i | i | i | i | i | nt | nt | nt | nt | nt | nt
CCCCn1c2ccc(C)cc2c2nnc(SCCN3CCCCC3)nc21 | i | i | i | -5.8* | i | i | i | i | 66.5%* | 45.0%* | i
Cn1nc(C(=O)Nc2ccc(S(=O)(=O)Nc3ncccn3)cc2)ccc1=O | i | i | i | i | i | nt | nt | nt | nt | nt | nt
